Test results published in ChEMBL document CHEMBL1154604, “Novel hybrids from lamellarin D and combretastatin A 4 as cytotoxic agents” (Eur J Med Chem, 2010).
pIC50: −log10 of the molar value.

Experiments:
Type in all cases: functional, cell-based
A549 = assay: Antiproliferative activity against human A549 cells after 48 hrs by MTT assay; conditions: A549, 48 h
Summary of the method: (§1)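 Exponentially growing cells seeded in 96-well plates, left 24 h, then exposed to compounds at given concentrations for 48 h. MTT at 2.5 mg ml^-1 added for 4 h; formazan dissolved in 10% SDS in 0.1 N HCl, absorbance at 570 nm. Viability compared with blank; IC50 (50% inhibition of viability) calculated by Bliss method.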

SGC-7901 = assay: Antiproliferative activity against human SGC7901 cells after 48 hrs by MTT assay; conditions: SGC-7901, 48 h; summary of the method: as §1
K562 = assay: Antiproliferative activity against human K562 cells after 48 hrs by MTT assay; conditions: K562, 48 h; summary of the method: as §1
HCT-116 = assay: Antiproliferative activity against human HCT116 cells after 48 hrs by MTT assay; conditions: HCT-116, 48 h; summary of the method: as §1
SMMC-7721 = assay: Antiproliferative activity against human SMMC7721 cells after 48 hrs by MTT assay; conditions: SMMC-7721, 48 h; summary of the method: as §1

SMILES	pIC50 (A549)	pIC50 (SGC-7901)	pIC50 (K562)	pIC50 (HCT-116)	pIC50 (SMMC-7721)
COc1cc2c(cc1OC(C)C)CCn1cc(-c3ccc(Cl)cc3)c(-c3cc(OC)c(OC)c(OC)c3)c1-2	< 4.03	< 4.03	< 4.03	< 4.03	< 4.03
COc1cc2c(cc1OC(C)C)CCn1cc(-c3ccc(Br)cc3)c(-c3cc(OC)c(OC)c(OC)c3)c1-2	< 4.06	4.81	< 4.06	< 4.06	< 4.06
COc1cc2c(cc1OC)-c1c(-c3cc(OC)c(OC)c(OC)c3)c(-c3ccc(OC)c(OC(C)C)c3)cn1CC2	< 4.05	< 4.05	< 4.05	< 4.05	< 4.05
COc1ccc(-c2c(-c3cc(F)ccc3OC)cn3c2-c2cc(OC)c(OC)cc2CC3)cc1	< 3.96	< 3.96	< 3.96	< 3.96	< 3.96
COc1cc2c(cc1OC)-c1c(-c3cc(OC)c(OC)c(OC)c3)c(-c3ccc(Cl)cc3)cn1CC2	< 4.01	< 4.01	< 4.01	< 4.01	< 4.01
COc1ccc(-c2cn3c(c2-c2cc(OC)c(OC)c(OC)c2)-c2cc(OC)c(OC)cc2CC3)cc1O	< 4.02	< 4.02	4.66	5.49	< 4.02
COc1ccc(-c2cn3c(c2-c2cc(OC)c(OC)c(OC)c2)-c2cc(OC)c(OC(C)C)cc2CC3)cc1O	< 4.04	< 4.04	4.71	< 4.04	< 4.04
COc1cc2c(cc1OC)-c1c(-c3cc(OC)c(OC)c(OC)c3)c(-c3ccc(Br)cc3)cn1CC2	< 4.04	5.92	5.06	< 4.04	4.76
COc1ccc(-c2c(-c3cc(F)ccc3OC(C)C)cn3c2-c2cc(OC)c(OC)cc2CC3)cc1	< 3.99	< 3.99	< 3.99	< 3.99	< 3.99
COc1ccc(-c2c(-c3cc(OC)c(OC)cc3OS(C)(=O)=O)cn3c2-c2cc(OC)c(OC)cc2CC3)cc1OC	< 4.08	< 4.08	< 4.08	< 4.08	< 4.08
COc1cc(OS(C)(=O)=O)c(-c2cn3c(c2-c2ccc(OC(C)C)c(OC)c2)-c2cc(OC)c(OC(C)C)cc2CC3)cc1OC	< 4.12	< 4.12	< 4.12	< 4.12	< 4.12
COc1cc(-c2c(-c3cc(F)ccc3OC)cn3c2-c2cc(OC)c(OC(C)C)cc2CC3)ccc1OC(C)C	< 4.04	< 4.04	< 4.04	< 4.04	< 4.04

Results, then the compound that gave them:

pIC50 (A549)	pIC50 (SGC-7901)	pIC50 (K562)	pIC50 (HCT-116)	pIC50 (SMMC-7721)	SMILES
4.00	< 4.00	4.85	5.24	4.36	COc1cc2c(cc1OC)-c1c(-c3cc(OC)c(OC)c(OC)c3)c(-c3ccc(O)c(O)c3)cn1CC2
< 3.93	< 3.93	5.51	4.46	< 3.93	COc1ccc(-c2c(-c3ccc(O)cc3)cn3c2-c2cc(OC)c(OC)cc2CC3)cc1
4.63	4.64	5.28	4.86	4.82	COc1cc2c(cc1OC)-c1c(-c3cc(OC)c(OC)c(OC)c3)c(-c3ccc(O)cc3)cn1CC2
< 3.98	< 3.98	< 3.98	< 3.98	< 3.98	COc1ccc(-c2c(-c3ccc(O)c(O)c3)cn3c2-c2cc(OC)c(OC)cc2CC3)cc1OC
< 4.03	< 4.03	5.40	5.85	< 4.03	COc1cc2c(cc1OC(C)C)CCn1cc(-c3ccc(O)c(O)c3)c(-c3cc(OC)c(OC)c(OC)c3)c1-2
5.17	4.94	5.57	6.15	4.96	COc1cc(-c2c(-c3ccc(O)c(O)c3)cn3c2-c2cc(OC)c(OC(C)C)cc2CC3)ccc1OC(C)C
< 3.96	< 3.96	< 3.96	< 3.96	< 3.96	COc1ccc(-c2c(-c3ccc(OC)c(O)c3)cn3c2-c2cc(OC)c(OC)cc2CC3)cc1
< 4.01	< 4.01	< 4.01	< 4.01	4.33	COc1cc2c(cc1OC(C)C)CCn1cc(-c3ccc(O)cc3)c(-c3cc(OC)c(OC)c(OC)c3)c1-2
< 4.13	< 4.13	4.22	4.68	< 4.13	COc1cc(-c2c(-c3cc(OC)c(OC(C)C)cc3OS(C)(=O)=O)cn3c2-c2cc(OC)c(OC(C)C)cc2CC3)ccc1OC(C)C
< 4.07	< 4.07	4.08	< 4.07	< 4.07	COc1ccc(-c2cn3c(c2-c2cc(OC)c(OC)c(OC)c2)-c2cc(OC)c(OC(C)C)cc2CC3)cc1OC(C)C
< 4.02	< 4.02	4.43	< 4.02	< 4.02	COc1cc2c(cc1OC)-c1c(-c3cc(OC)c(OC)c(OC)c3)c(-c3cc(F)ccc3OC)cn1CC2
–	5.48	–	–	–	CC(=O)O[C@H]1C(=O)[C@@]2(C)[C@H]([C@H](OC(=O)c3ccccc3)[C@]3(O)C[C@H](OC(=O)[C@H](O)[C@@H](NC(=O)c4ccccc4)c4ccccc4)C(C)=C1C3(C)C)[C@]1(OC(C)=O)CO[C@@H]1C[C@@H]2O [PACLITAXEL]
